The values below come from PMC8542630 (Cell chemical biology, 2021).

Molecules are shown by their SMILES. Like-named read-outs stand apart in the source and are kept apart here. Where only a bound is given, the exact number is not on record here.

Experiment [1] concerns the target T1, GFP-Sc-Dyn (Saccharomyces cerevisiae, UniProt P36022). Put plainly: Microscale thermophoresis. It counts as binding, S. cerevisiae. (In general: In MST a laser heats a spot of the sample, and binding alters the fluorescence response.)
Experiment [2] has as its target GFP-Sc-Dyn V2391S/M2732S (AAA3_V-S/AAA4_M-S) (Saccharomyces cerevisiae, UniProt P36022, M2732S/V2391S). As to the kind of experiment: Microscale thermophoresis. The class given is binding. Particulars: read-out: EC50, AMPPNP binding to AAA3_V-S/AAA4_M-S (MST); mean ± 95% CI, n=3.
For experiment [3], the target named is T2, Hs-dynein 1 (Homo sapiens, UniProt Q14204). Particulars: ref Steinman et al., 2017; cited from earlier work.
T2 sequence (Q14204 1320-4646): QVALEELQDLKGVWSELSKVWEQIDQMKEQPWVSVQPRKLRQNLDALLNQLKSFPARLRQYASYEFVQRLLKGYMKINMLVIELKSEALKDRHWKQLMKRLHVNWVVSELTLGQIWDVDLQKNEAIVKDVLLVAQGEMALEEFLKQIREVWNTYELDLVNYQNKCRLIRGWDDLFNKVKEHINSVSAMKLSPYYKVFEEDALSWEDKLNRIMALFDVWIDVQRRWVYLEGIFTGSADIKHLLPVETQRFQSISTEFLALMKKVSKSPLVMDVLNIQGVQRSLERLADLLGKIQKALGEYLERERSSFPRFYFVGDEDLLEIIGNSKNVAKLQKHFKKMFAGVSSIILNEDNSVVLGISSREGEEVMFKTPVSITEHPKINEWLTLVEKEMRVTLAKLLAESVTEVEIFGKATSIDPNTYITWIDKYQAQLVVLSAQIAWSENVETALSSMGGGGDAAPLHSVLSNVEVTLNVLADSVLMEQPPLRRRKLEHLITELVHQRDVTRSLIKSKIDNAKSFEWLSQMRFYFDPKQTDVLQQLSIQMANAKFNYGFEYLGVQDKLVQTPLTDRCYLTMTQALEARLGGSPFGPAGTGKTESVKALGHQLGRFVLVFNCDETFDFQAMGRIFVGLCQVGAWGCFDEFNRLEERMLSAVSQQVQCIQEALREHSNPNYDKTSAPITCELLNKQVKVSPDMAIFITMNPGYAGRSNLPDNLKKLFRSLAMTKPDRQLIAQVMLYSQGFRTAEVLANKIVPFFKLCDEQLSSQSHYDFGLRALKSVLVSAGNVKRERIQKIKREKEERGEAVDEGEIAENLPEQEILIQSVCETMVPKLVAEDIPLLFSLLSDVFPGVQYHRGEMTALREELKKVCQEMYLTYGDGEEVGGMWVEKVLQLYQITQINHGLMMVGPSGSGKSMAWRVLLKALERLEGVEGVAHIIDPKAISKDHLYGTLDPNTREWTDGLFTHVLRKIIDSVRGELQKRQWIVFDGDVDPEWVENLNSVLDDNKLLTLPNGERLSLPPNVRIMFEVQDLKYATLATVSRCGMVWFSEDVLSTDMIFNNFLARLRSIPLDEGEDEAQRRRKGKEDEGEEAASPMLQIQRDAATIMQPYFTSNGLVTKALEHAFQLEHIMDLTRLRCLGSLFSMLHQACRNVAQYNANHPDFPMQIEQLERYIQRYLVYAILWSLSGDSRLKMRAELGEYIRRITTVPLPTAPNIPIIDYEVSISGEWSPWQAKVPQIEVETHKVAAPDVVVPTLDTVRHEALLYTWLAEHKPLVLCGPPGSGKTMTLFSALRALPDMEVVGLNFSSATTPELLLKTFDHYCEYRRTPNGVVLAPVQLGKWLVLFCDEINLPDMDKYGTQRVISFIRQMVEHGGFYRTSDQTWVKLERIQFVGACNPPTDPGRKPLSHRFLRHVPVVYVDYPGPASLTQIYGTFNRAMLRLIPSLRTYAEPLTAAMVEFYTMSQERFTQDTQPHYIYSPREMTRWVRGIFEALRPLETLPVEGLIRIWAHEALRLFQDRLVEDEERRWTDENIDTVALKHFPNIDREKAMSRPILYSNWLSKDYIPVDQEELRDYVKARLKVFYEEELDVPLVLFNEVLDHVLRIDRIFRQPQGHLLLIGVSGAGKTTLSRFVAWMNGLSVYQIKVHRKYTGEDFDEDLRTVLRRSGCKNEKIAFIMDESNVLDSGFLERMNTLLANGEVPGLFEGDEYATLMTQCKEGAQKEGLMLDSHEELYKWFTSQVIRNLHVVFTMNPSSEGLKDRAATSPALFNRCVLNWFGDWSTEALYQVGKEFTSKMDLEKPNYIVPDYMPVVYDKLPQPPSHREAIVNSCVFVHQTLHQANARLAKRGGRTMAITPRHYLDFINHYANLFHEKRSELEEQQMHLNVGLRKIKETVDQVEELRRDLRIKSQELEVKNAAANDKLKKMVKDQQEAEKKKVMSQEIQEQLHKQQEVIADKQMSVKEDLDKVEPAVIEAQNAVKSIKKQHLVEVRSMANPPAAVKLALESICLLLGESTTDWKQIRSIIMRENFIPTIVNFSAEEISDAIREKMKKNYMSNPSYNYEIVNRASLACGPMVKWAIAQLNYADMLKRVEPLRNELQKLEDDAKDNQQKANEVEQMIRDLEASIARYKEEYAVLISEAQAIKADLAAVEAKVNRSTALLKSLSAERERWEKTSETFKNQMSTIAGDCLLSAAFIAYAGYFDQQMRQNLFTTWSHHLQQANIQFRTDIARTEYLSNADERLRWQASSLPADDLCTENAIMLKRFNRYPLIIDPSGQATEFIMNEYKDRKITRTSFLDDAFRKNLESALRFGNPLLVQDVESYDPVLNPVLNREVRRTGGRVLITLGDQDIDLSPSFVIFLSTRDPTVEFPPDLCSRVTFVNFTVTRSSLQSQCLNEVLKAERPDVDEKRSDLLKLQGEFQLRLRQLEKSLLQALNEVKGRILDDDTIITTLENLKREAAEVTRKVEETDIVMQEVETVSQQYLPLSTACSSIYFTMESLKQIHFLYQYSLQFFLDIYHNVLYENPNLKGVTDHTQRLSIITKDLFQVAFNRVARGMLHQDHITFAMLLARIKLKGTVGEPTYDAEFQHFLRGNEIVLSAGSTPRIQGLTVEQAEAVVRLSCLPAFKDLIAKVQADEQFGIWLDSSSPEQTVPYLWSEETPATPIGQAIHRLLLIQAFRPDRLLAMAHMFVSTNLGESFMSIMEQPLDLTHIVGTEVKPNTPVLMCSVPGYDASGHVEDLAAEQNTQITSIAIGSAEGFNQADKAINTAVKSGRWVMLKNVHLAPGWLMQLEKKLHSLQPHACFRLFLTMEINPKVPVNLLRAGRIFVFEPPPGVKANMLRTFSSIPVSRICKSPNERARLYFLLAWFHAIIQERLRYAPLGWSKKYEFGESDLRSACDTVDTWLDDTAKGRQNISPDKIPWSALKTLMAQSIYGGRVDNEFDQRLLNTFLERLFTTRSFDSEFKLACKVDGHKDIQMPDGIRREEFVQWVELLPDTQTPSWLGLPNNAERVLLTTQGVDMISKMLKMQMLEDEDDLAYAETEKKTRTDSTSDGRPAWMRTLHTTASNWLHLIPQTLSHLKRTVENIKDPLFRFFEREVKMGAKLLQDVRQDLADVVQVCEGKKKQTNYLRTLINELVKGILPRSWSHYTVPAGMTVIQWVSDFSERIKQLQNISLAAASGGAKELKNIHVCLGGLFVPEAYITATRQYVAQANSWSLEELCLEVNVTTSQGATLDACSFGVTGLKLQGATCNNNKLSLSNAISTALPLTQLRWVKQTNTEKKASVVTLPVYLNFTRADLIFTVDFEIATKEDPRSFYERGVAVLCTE
In experiment [4] the target is T2, Hs-dynein 1. The note with it: read-out: IC50, inhibition of Hs-dynein 1; ref Steinman et al., 2017; cited from earlier work.
Experiment [5] deals with T2, Hs-dynein 1. As to the kind of experiment: Radioactive ATPase assay, basal ATPase activity of Hs-dynein 1. Particulars: for Inhibition of Hs-dynein 1 basal ATPase activity (in words): compounds tested at 20 μM, 1 mM MgATP, no microtubules, n=2. The class given is biochemical. Put shortly: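 Hs-dynein 1 motor construct (N-terminal His6, aa 1320–4646) at 30 nM, without microtubules. Radioactive ATPase reaction ran for 45 min with test compound. Percent inhibition was obtained by normalising the ATPase rate with compound to DMSO control.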

Experiment [6] concerns the target T3, Sc-Dyn-lyso (Saccharomyces cerevisiae, UniProt P36022).
T3 sequence (P36022 1758-2992 limits assumed): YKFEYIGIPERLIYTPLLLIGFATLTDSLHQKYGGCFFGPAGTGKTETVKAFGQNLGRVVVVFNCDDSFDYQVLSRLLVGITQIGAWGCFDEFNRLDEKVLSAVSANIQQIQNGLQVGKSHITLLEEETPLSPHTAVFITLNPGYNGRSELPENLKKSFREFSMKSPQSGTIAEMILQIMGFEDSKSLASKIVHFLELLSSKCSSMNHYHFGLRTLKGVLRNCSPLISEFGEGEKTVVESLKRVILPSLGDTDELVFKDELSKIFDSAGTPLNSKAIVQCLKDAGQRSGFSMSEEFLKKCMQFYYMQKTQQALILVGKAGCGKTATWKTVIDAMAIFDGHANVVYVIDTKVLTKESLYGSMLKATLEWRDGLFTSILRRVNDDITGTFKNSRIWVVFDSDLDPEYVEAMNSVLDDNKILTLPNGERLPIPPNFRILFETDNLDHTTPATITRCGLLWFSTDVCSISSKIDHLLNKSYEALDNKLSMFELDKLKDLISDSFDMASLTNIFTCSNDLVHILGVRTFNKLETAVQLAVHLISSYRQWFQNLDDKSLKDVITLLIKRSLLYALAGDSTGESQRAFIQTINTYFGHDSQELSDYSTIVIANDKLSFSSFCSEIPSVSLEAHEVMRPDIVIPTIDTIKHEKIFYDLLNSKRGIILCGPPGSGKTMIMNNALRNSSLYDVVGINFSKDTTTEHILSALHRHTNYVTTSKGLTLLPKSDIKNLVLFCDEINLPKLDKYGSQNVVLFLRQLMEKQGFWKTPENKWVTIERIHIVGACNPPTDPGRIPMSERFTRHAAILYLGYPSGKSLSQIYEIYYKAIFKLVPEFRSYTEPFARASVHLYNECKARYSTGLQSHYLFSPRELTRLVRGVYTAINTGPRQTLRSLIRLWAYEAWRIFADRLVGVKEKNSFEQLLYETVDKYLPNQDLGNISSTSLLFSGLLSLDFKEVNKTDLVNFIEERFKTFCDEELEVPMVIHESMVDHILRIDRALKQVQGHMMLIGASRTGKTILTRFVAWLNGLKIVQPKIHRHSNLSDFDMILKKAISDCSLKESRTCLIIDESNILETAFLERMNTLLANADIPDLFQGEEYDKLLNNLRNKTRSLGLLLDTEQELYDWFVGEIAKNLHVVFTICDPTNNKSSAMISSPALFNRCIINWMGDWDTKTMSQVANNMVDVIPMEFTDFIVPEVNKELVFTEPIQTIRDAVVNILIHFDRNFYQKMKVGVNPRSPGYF
T3 sequence (P36022 3301-4092 limits assumed): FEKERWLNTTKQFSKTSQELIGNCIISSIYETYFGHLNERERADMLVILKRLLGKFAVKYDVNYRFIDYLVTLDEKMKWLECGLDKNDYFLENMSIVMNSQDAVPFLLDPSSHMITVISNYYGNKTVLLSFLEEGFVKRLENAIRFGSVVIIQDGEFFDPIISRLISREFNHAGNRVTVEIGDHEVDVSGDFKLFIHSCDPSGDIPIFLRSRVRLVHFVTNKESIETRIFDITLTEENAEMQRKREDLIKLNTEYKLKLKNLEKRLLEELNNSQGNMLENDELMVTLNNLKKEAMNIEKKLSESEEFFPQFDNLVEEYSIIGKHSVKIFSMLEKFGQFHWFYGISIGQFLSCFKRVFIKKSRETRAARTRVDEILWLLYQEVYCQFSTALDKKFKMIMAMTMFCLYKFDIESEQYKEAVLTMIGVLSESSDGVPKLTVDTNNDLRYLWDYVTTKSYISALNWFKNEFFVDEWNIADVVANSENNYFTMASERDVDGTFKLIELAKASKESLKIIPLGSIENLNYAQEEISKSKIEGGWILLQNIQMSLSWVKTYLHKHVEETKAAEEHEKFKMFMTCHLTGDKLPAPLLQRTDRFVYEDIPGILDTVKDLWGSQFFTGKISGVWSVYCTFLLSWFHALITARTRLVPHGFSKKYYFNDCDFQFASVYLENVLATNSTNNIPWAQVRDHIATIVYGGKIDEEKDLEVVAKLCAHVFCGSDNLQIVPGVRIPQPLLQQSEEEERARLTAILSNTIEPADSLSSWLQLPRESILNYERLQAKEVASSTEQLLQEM
As to the kind of experiment: Microscale thermophoresis. The class given is binding, S. cerevisiae. The note with it: n=2, negative control.

The target of experiment [7] is T1, GFP-Sc-Dyn. Put plainly: Microtubule gliding assay. It counts as biochemical, S. cerevisiae. The note with it: 25 μM compound.
The next experiment addresses Sc-DynGST (Saccharomyces cerevisiae, UniProt P36022). Put plainly: Single-molecule motility assay. The class given is biochemical, S. cerevisiae. Particulars: single-molecule.
Experiment [8] has as its target T2, Hs-dynein 1. Put plainly: Radioactive ATPase assay, microtubule-stimulated ATPase activity of Hs-dynein 1. The class given is biochemical. Put shortly:
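Radioactive ATPase assay with Hs-dynein 1 (His6, aa 1320–4646; 30 nM) in the presence of microtubules. Reaction time was 45 min, and rates with test compound were normalised to DMSO control.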

The target of the next experiment is Dm-spastin (Drosophila melanogaster, UniProt Q8I0P1, DEL311-372). Put plainly: NADH-coupled steady-state ATPase assay, Dm-spastin. It counts as biochemical, D. melanogaster. Particulars: 20 μM, 1 mM MgATP.
The target in a further experiment is Mm-VCP/p97 (Mus musculus, UniProt Q01853). Put plainly: NADH-coupled steady-state ATPase assay, Mm-VCP/p97. The class given is biochemical, M. musculus. Particulars: 20 μM, 1 mM MgATP.
Sequence of Mm-VCP/p97 (Q01853 whole entry): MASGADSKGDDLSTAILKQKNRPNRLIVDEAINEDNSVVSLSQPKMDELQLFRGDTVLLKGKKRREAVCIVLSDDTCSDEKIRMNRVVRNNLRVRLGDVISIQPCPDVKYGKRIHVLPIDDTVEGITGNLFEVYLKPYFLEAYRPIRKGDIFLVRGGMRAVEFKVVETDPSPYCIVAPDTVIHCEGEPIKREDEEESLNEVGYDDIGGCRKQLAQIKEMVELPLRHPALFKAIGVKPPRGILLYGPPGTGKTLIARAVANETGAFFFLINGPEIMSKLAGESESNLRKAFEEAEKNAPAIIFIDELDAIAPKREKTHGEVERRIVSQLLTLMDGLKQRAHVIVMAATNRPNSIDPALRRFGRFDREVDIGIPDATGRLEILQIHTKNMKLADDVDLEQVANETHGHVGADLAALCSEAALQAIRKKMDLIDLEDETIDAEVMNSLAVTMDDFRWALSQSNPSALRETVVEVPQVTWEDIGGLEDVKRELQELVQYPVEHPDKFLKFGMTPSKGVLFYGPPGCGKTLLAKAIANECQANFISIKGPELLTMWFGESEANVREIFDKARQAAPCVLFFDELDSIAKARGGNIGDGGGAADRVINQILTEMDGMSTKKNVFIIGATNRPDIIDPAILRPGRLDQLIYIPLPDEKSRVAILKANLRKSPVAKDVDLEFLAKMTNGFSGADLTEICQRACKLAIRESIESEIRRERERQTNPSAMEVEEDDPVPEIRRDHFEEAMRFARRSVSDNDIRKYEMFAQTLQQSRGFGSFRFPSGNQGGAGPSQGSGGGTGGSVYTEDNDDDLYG
The target in a further experiment is Xl-katanin (Xenopus laevis, UniProt Q9PUL2). As to the kind of experiment: NADH-coupled steady-state ATPase assay, Xl-katanin. It counts as biochemical, X. laevis. Particulars: 20 μM, 1 mM MgATP. Put shortly: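 Recombinant Xl-katanin (50 nM; E. coli, MBP-trap, MonoQ and gel filtration) in 25 mM K-HEPES pH 7.5, 70 mM KCl, 20 mM (NH4)2SO4, 5 mM MgCl2, 2.5 mM DTT, 0.01% Triton X-100 plus NADH-coupled regeneration mix. After 10 min RT preincubation with test compound, MgATP started the reaction. The fluorescence decrease rate (340/440 nm) was converted to ATPase rate using an ADP standard curve.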
Sequence of Xl-katanin (Q9PUL2 whole entry): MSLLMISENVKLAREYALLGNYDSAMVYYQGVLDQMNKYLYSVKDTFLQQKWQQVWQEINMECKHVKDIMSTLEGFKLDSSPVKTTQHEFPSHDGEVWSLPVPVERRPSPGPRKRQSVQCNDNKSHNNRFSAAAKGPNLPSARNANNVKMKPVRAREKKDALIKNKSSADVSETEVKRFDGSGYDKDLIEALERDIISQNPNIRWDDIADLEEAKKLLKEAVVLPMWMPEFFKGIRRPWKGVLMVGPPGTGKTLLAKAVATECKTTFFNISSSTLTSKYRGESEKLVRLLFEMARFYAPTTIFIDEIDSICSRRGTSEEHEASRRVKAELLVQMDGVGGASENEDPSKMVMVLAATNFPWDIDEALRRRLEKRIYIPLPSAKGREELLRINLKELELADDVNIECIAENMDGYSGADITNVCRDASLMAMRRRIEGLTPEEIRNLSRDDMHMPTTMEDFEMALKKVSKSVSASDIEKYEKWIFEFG

In another experiment the target is T4, Hs-FIGL1 (Homo sapiens, UniProt Q6PIW4).
T4 sequence (Q6PIW4 288-674): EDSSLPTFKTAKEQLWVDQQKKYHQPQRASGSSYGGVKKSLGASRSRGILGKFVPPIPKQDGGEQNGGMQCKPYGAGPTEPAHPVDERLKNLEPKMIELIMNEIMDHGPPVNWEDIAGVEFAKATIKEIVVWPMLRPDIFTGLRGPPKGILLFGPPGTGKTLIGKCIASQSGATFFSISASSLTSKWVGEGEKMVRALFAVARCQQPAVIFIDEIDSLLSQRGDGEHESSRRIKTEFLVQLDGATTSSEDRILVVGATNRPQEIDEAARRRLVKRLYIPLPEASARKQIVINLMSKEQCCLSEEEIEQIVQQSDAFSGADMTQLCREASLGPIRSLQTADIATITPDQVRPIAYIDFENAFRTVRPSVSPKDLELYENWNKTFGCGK
As to the kind of experiment: NADH-coupled steady-state ATPase assay, Hs-FIGL1. The class given is biochemical, H. sapiens. The note with it: read-out: Inhibition of ATPase activity, Hs-FIGL1. Put shortly:
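Recombinant Hs-FIGL1 (50 nM; E. coli-expressed) in 25 mM Na-MES pH 6.5, 70 mM KOAc, 20 mM (NH4)2SO4, 5 mM Mg(OAc)2, 1 mM TCEP, 0.01% Triton X-100, with NADH/PEP/pyruvate kinase/lactate dehydrogenase coupling system. Protein preincubated 10 min at RT with test compound, then MgATP added. NADH fluorescence (ex 340, em 440 nm) slope converted to ATPase rate with an ADP standard curve.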

The target of experiment [9] is T1, GFP-Sc-Dyn. As to the kind of experiment: NADH-coupled steady-state ATPase assay, GFP-Sc-Dyn basal ATPase. It counts as biochemical, S. cerevisiae.
The target of experiment [10] is Sc-Dyn-lyso (Saccharomyces cerevisiae, UniProt P36022). Put plainly: NADH-coupled steady-state ATPase assay, Sc-Dyn-lyso. It counts as biochemical, S. cerevisiae. In outline: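 Ten-dose DMSO serial dilution of test compound (stock top 4 mM) was preincubated 10 min at RT. MgATP (10 mM stock) started the reaction, and NADH fluorescence slopes were converted via an ADP standard curve.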

For `Nc1ncnc2c1ncn2[C@@H]1O[C@H](COP(=O)(O)OP(=O)(O)NP(=O)(O)O)[C@@H](O)[C@H]1O` [AMPPNP, adenylyl imidodiphosphate, reference compound], the EC50 at GFP-Sc-Dyn [1] (read-out: EC50, AMPPNP binding to GFP-Sc-Dyn (MST), mean ± 95% CI, n=3, 60% MST power) worked out at 25 ± 20 µM; in [2] it was 180 ± 78 µM.
`N#CC(=C(O)c1ccc(Cl)cc1Cl)c1nc2cc(Cl)ccc2c(=O)[nH]1` [compound 1, ciliobrevin D]: the “Inhibition of dynein's basal ATPase activity (in words)” value on Hs-dynein 1 [3] is listed as “does not”.
One may read the IC50 as the midpoint of a concentration-inhibition curve. As for `N#Cc1c(C2(c3ccc(Cl)cc3)CC2)nn2c1[nH]c(=O)c1cc(I)ccc12` [compound 2, dynapyrazole-A], on Hs-dynein 1 [4], the IC50 is about 10 µM.
In the case of `COc1c[nH]c2c(C#N)c(C3(c4ccc(Cl)cc4)CC3)nn2c1=O` [compound 6, 2-[1-(4-chlorophenyl)cyclopropyl]-6-methoxy-7-oxo-4H-pyrazolo[1,5-a]pyrimidine-3-carbonitrile], the “Inhibition of Hs-dynein 1 basal ATPase activity (in words)” value at Hs-dynein 1 [5] is given as “does not inhibit”. Besides, the “Binding to Sc-Dyn-lyso (MST, in words)” value on Sc-Dyn-lyso [6] is given as “did not bind”. On GFP-Sc-Dyn [1] (control compound), the “Binding to GFP-Sc-Dyn (MST, in words)” value is on record as “could not detect binding”. Further, the “Effect on microtubule gliding (in words)” value at GFP-Sc-Dyn [7] was “comparable to DMSO”. Besides, the “Microtubule gliding velocity, 30 minutes after treatment” value on GFP-Sc-Dyn [7] (1% DMSO, 1 mM Mg-ATP, mean ± SD) is listed as 66 ± 21. Also, at Sc-DynGST, the “Effect on landing rate (in words)” value is recorded as “not sensitive”. For the same compound, at Sc-DynGST (0-50 μM compound), the “Effect on dynein processivity (run length) (in words)” value is on record as “not sensitive” and the “Effect on dynein velocity (in words)” value is “not sensitive”.
For the compound `N#Cc1c(C2(c3ccc(Cl)cc3)CC2)nn2c(=O)c(Oc3ccccc3Cl)c[nH]c12` [compound 13, 6-(2-chlorophenoxy)-2-[1-(4-chlorophenyl)cyclopropyl]-7-oxo-4H-pyrazolo[1,5-a]pyrimidine-3-carbonitrile], the “Inhibition of Hs-dynein 1 basal ATPase activity (in words)” value on Hs-dynein 1 [5] is recorded as “less active”.
Consider `COc1cccc(Oc2c[nH]c3c(C#N)c(C4(c5ccc(Cl)cc5)CC4)nn3c2=O)c1` [compound 16, 2-[1-(4-chlorophenyl)cyclopropyl]-6-(3-methoxyphenoxy)-7-oxo-4H-pyrazolo[1,5-a]pyrimidine-3-carbonitrile], for which the “Inhibition of Hs-dynein 1 basal ATPase activity (in words)” value at Hs-dynein 1 [5] is “less active”.
Same read-out and setting: the entry for `N#Cc1c(C2(c3ccc(Cl)cc3)CC2)nn2c(=O)c(Oc3ccc(Cl)cc3)c[nH]c12` [compound 17, 6-(4-chlorophenoxy)-2-(1-(4-chlorophenyl)cyclopropyl)-7-oxo-4,7-dihydropyrazolo[1,5-a]pyrimidine-3-carbonitrile] is “less active”.
The term inhibition denotes the change of the read-out against control, counted positive when it falls. Regarding `N#Cc1c(C2(c3ccc(Cl)cc3)CC2)nn2c(=O)c(Oc3cccc(Cl)c3)c[nH]c12` [compound 19, 6-(3-chlorophenoxy)-2-[1-(4-chlorophenyl)cyclopropyl]-7-oxo-4H-pyrazolo[1,5-a]pyrimidine-3-carbonitrile], the IC50 was 17 ± 2.3 µM on Hs-dynein 1 [5], about 30 µM at Hs-dynein 1 [8], 10 ± 1.2 µM at GFP-Sc-Dyn [9] and 14 ± 4.9 µM on Sc-Dyn-lyso [10]. Also, the “Inhibition of Hs-dynein 1 basal ATPase activity (in words)” value on Hs-dynein 1 [5] was “most active”. Also, at Dm-spastin, the “Reduction of ATPase activity, Dm-spastin” value is under 25%. In addition, the “Reduction of ATPase activity, Mm-VCP” value on Mm-VCP/p97 is reported as under 25%. In addition, the “Reduction of ATPase activity, Xl-katanin” value on Xl-katanin is reported as under 25%. For the same compound, the inhibition at 20 µM on Hs-FIGL1 was about 85%.
